This is a sample that favours compounds with a hit; in the whole collection about 1.8% have one here.
CHRM4 antagonist = antagonists of human muscarinic M4 receptor (CHRM4); P08173; CHO-hM4 cells, ACh EC80, Fluo-8 calcium fluorescence; inhibition, % at 3 µM; 360,000 tested, 0.73% active;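 active = inhibition above its plate's cutoff, the mean inhibition of sample wells plus 3 SD, cut at about 27% in these data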
M5 antag = antagonists of human muscarinic M5 receptor (CHRM5) | AID 624040 | CHO-hM5 cells, Fluo-8 calcium fluorescence, ACh EC80 | 360,000 tested, 0.59% active | inhibition, % at 3 µM;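 active = inhibition above a per-plate cutoff, the mean of that plate's test compounds plus 3 SD, cut at about 27% in these data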
Target sequence (P08912 whole entry, looked up): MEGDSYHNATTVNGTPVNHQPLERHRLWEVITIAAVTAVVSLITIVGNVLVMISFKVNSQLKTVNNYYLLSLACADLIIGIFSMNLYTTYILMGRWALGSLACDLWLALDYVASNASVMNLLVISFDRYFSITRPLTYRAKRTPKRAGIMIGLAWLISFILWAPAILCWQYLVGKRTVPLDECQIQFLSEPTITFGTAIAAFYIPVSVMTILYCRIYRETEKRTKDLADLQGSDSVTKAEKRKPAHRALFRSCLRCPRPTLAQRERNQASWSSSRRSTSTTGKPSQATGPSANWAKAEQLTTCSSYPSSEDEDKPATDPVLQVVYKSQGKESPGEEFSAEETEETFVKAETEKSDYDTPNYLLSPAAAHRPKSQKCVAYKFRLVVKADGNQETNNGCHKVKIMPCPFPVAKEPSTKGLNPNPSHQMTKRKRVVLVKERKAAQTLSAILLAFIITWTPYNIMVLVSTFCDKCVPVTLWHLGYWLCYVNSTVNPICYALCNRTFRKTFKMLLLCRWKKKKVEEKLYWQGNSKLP
CHRM4 agonist = CHRM4 agonism in calcium assay. P08173. CHO-K1 hM4/Gqi5, Fluo-8 calcium fluorescence; vehicle 0%, full acetylcholine response 100%. activation, % at 3 µM. 360,000 tested, 0.14% active;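 active = activation above the run mean over all test wells plus 3 SD, cut at about 32% in these data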;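 also: peak over basal fluorescence ratio per well then scaled between controls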
M4 PAM = positive allosteric modulators of human muscarinic M4 receptor. CHO-K1 hM4/Gqi5, Fluo-8 calcium fluorescence, ACh EC20; 0% = ACh EC20, 100% = maximal ACh. 360,000 tested, 0.4% active. P08173. activation, % at 3 µM;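 active = activation above its plate's cutoff, the mean activation of sample wells plus 3 SD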
CHRM5 agonist = agonists of human muscarinic M5 receptor (CHRM5); P08912; CHO-K1 hM5 cells, Fluo-8 calcium fluorescence; 0% DMSO wells, 100% maximal acetylcholine response; activation, % at 3 µM; 360,000 tested, 0.19% active; AID 624037;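 active = activation above the run's mean over test compounds plus 3 SD, cut at about 23% in these data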;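 also: signal is peak over basal fluorescence ratio across the kinetic read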
CHRM5 PAM = CHRM5 positive allosteric modulation; P08912; CHO-K1 hM5, Fluo-8 calcium, ACh EC20 PAM; 0% = ACh EC20, 100% = ACh EC100; activation, % at 3 µM; 360,000 tested, 0.3% active; AID 624038;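 active = activation above the run cutoff, the mean activation of all test compounds plus 3 SD, cut at about 18% in these data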
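Replicates: One well per compound, no replicates | System: Human M5 receptor in CHO-K1 cells | Benchmarks: Low control EC20 acetylcholine (0%), high control EC100 acetylcholine (100%) | Probe or stimulus: Acetylcholine, EC20 level | Times: Fluo-8 loading 80 min at 37 °C plus 30 min room temperature | Signal: Intracellular calcium via Fluo-8 fluorescence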
Hits are given with their value; i = inactive.

SMILES	CHRM4 antagonist	M5 antag	CHRM4 agonist	M4 PAM	CHRM5 agonist	CHRM5 PAM
O=C(Nc1ccc(OC(F)F)cc1)Nc1cccc(C(F)(F)F)c1	i	37.4	i	i	i	i
COC(=O)c1c(-c2cccc(OC)c2)csc1N	i	i	i	i	i	i
N#Cc1ccc(N)cc1OCCCN1CCCCC1	i	i	i	i	i	i
O=C(CCc1ccccc1)NC(NC(=S)Nc1ccc(Br)cc1)C(Cl)(Cl)Cl (stereo not given)	i	i	i	i	i	i
O=C1/C(=C/c2ccc(F)c(F)c2)CSc2sccc21	i	i	i	37	i	i
CC(C)(C)NC(=O)CSc1nc2cc(S(=O)(=O)N3CCCCC3)ccc2o1	i	i	i	i	i	i
O=C(Nc1ccc(Cl)cc1)C(Cl)C(=O)c1ccccc1 (stereo not given)	26.4	i	i	i	i	i
Cn1c(N=Nc2ccc(N3CCOCC3)cc2)[n+](C)c2ccccc21	i	i	i	i	i	i
Cn1nnnc1SCC(=O)Nc1ccccc1[N+](=O)[O-]	i	i	i	i	i	i
CC(=O)Nc1ccc(-c2ccnc3c2CC(C(=O)Nc2cccc(C(C)=O)c2)O3)cc1 (stereo not given)	i	i	i	i	i	i
O=C(COc1cccnc1[N+](=O)[O-])Nc1ncc(Cl)cc1Cl	i	i	i	25	i	i
Cn1nc(CC(=O)Nc2ccc3c(c2)OCCO3)c2ccccc2c1=O	i	32	i	i	i	i
CC1CC(C)(C)CC2(C1)NC(=O)N(CC(=O)N1CCN(S(=O)(=O)c3ccc(F)c(F)c3F)CC1)C2=O (stereo not given)	i	i	i	i	i	i
Cc1ccc(CSCC(=O)Nc2ccccc2C(=O)O)cc1	i	i	i	15	i	i
CCn1cc(C(=O)N[C@H](C(=O)O)C(C)C)c(=O)c2cc3c(cc21)OCO3	i	i	i	i	i	i
CCN(CC)c1ccc(/C=C(/C#N)c2nc3ccccc3[nH]2)c(OC(C)C)c1	i	i	57	i	i	i
CC(C)C[C@H]1CN(CCCC[C@H]2CNC(=O)C(=O)N2CC2CCCCC2)C(=O)C(=O)N1Cc1ccccc1	i	i	i	i	i	i
O=C(CC(NC(=O)OCc1ccccc1)C(=O)OCc1ccccc1)OCc1ccccc1 (stereo not given)	28	i	i	i	i	i
Cn1cc(C(=O)N2CCN(c3ccccn3)CC2)c(=O)c2cc(S(=O)(=O)N3CCOCC3)ccc21	i	i	i	i	i	20
COc1ccc(NC(=O)C2(C)CCN2Cc2csc3ccccc23)cc1OC (stereo not given)	i	i	i	i	i	i
COc1ccc(Br)cc1C(=O)NCc1cccnc1	i	i	i	i	i	i
CSc1ccc(CN2CCC2(C)C(=O)NCc2ccc3c(c2)OCO3)cc1 (stereo not given)	i	i	i	i	i	i
CCOc1ccc(S(=O)(=O)NCCc2cn3ccccc3n2)cc1	i	i	i	16	i	i
CN1C2CCC1CC(OC(=O)c1c[nH]c3ccccc13)C2 (stereo not given)	i	i	i	i	i	i
COc1cc(/C=C/C(=O)O)ccc1O	i	i	i	i	i	i
SMILES	CHRM4 antagonist	M5 antag	CHRM4 agonist	M4 PAM	CHRM5 agonist	CHRM5 PAM
O=C(C=Cc1ccc2c(c1)OCO2)c1ccccc1	i	i	i	i	i	i
Cc1ccccc1NC(=O)Nc1nc(C(N)Cc2ccccc2)cs1 (stereo not given)	i	i	36	i	i	i
COc1cc(NC(=O)CN(C)S(=O)(=O)c2ccc(-c3ccc(=O)[nH]n3)s2)cc(OC)c1	i	i	i	i	i	i
CC(C)(C)OC(=O)NC(CNCc1ccccc1)Cc1ccccc1 (stereo not given)	i	i	i	i	i	i
Cc1[nH]c2ccc3c(ncn3CCC#N)c2c1C	30.5	i	i	i	i	i
Cc1cccn2c(=O)c3cc(C(=O)NC4CCCC4)sc3nc12	i	i	i	i	i	i
COC(=O)c1c(-c2ccncc2)csc1NC(=O)c1ccoc1C	32	i	i	48	i	i
C/C(=N/NC(=O)c1ccncc1)c1ccc(NC(=O)c2ccc(Cl)cc2Cl)cc1	i	i	i	i	i	i
COc1ccc(NC(=O)CSc2n[nH]c(CNc3cccc(C)c3)n2)cc1	i	i	i	i	i	i
